According to ChEMBL document CHEMBL3232745, “Design, synthesis and evaluation of novel diaryl pyrrolopyrimidine and pyrrolothiazine derivatives as inhibitors of tumor necrosis factor stimulated gene-14 (TSG-14) production” (2014):

Test system: Rattus norvegicus
Test: Antiinflammatory activity in albino rat assessed as inhibition of LPS-induced TSG-14 production at 30 mg/kg, po administered 30 mins before LPS challenge measured after 4 to 6 hrs by ELISA relative to control
Assay type: functional
Outline: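 Male albino rats (~200 g), three per group, dosed orally with compound suspended in 0.5% carboxymethylcellulose. LPS (Escherichia coli B055/B5, 0.1 mg/kg ip) was given 30 min after dosing. Sera were collected 4-6 h after LPS and assayed in duplicate by sandwich ELISA for rat PTX3/TSG-14 (detection limit <0.02 ng/mL). Percent inhibition was taken against an untreated LPS control, as mean ± S.E.M. (n = 3).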

SMILES | inhibition in vivo at 30 mg/kg [%]
CCn1c(=S)[nH]c2c(cc(-c3ccccc3)n2-c2ccccc2)c1=N | 65
N=c1sc(=S)[nH]c2c1cc(-c1ccc(Br)cc1)n2-c1ccccc1 | 44
CCn1c(=S)[nH]c2c(cc(-c3ccc(Br)cc3)n2-c2ccccc2)c1=N | 80
CCSc1nc2c(cc(-c3ccc(C)cc3)n2-c2ccccc2)c(=N)s1 | 0
CCC(C)Sc1nc2c(cc(-c3ccc(C)cc3)n2-c2ccccc2)c(=N)s1 (stereo not given) | 2
CCSc1nc2c(cc(-c3ccccc3)n2-c2ccccc2)c(=N)s1 | 0
N=c1c2cc(-c3ccccc3)n(-c3ccccc3)c2[nH]c(=S)n1N | 23
N=c1c2cc(-c3ccc(Cl)cc3)n(-c3ccccc3)c2[nH]c(=S)n1N | 0
CCC(C)Sc1nc2c(cc(-c3ccc(Cl)cc3)n2-c2ccccc2)c(=N)s1 (stereo not given) | 2
CCn1c(=S)[nH]c2c(cc(-c3ccc(C)cc3)n2-c2ccccc2)c1=N | 60
CCSc1nc2c(cc(-c3ccc(Cl)cc3)n2-c2ccccc2)c(=N)s1 | 1
CCn1c(=S)[nH]c2c(cc(-c3ccc(Cl)cc3)n2-c2ccccc2)c1=N | 61
Cc1ccc(-c2cc3c(=N)sc(=S)[nH]c3n2-c2ccccc2)cc1 | 0
N=c1sc(=S)[nH]c2c1cc(-c1ccccc1)n2-c1ccccc1 | 0
CCC(C)Sc1nc2c(cc(-c3ccc(Br)cc3)n2-c2ccccc2)c(=N)s1 (stereo not given) | 70
CCC(C)Sc1nc2c(cc(-c3ccccc3)n2-c2ccccc2)c(=N)s1 (stereo not given) | 50
N=c1sc(=S)[nH]c2c1cc(-c1ccc(Cl)cc1)n2-c1ccccc1 | 2
N=c1c2cc(-c3ccc(Br)cc3)n(-c3ccccc3)c2[nH]c(=S)n1N | 33
Cc1ccc(-c2cc3c(=N)n(N)c(=S)[nH]c3n2-c2ccccc2)cc1 | 0
CCSc1nc2c(cc(-c3ccc(Br)cc3)n2-c2ccccc2)c(=N)s1 | 1
